# Reference: ChEMBL document CHEMBL4261490, “Exploring the links between peptoid antibacterial activity and toxicity” (Medchemcomm, 2017)
# Square brackets hold non-standard residues; d marks the D form. Peptide text beside a SMILES is read from it. Gly(Nα-4-Cl-benzyl) = O=C(O)CNCc1ccc(Cl)cc1; Gly(N-(CH2)6NH2) = NCCCCCCNCC(=O)O; Gly(N-2-aminoethyl) = NCCNCC(=O)O; Nspe = C[C@H](NCC(=O)O)c1ccccc1; NhArg = N=C(N)NCCCCNCC(=O)O; NPentylGly = CCCCCNCC(=O)O; Nphe = O=C(O)CNCc1ccccc1; Nlys = NCCCCNCC(=O)O
# What was measured:
# [1] = Cytotoxicity against human HaCaT cells assessed as reduction in cell viability pretreated for 1 hr followed by DMEM addition measured after 24 hrs by alamar blue assay; format: cell-based; details: read-out: ED50
# Summary of the method: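 HaCaT keratinocytes are grown in DMEM high glucose with 10% FBS and 1% P/S and seeded at 2x10^4 cells/well 24 h before treatment. Compound dilution series run 2–100 µM (5 mM DMSO stocks) in 50 µL for 1 h, then medium is added for 24 h at 37 °C, 5% CO2. alamarBlue is read after 1 h (Ex 540/Em 620). Triplicate, ≥2 occasions; ED50 from dose-response; amphotericin B positive control.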
# [2] = Cytotoxicity against human HepG2 cells assessed as reduction in cell viability pretreated for 1 hr followed by DMEM addition measured after 24 hrs by alamar blue assay; format: cell-based; details: read-out: ED50
# Summary of the method: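 HepG2 cells are kept in DMEM high glucose with 10% heat-inactivated FBS and 1% P/S at 37 °C, 5% CO2, and seeded at 2x10^4 cells/well one day ahead. They are exposed to compounds (100 to 3 µM, from 5 mM DMSO stocks) in 50 µL for 1 h. Medium is then added and cells incubated 24 h. alamarBlue is read after 2 h (Ex 560/Em 600). Triplicate on ≥2 occasions; ED50 from dose-response; DMSO negative control.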
# [3] = tested on: Pseudomonas aeruginosa; assay: Antibacterial activity against Pseudomonas aeruginosa PAO1 ATCC 15692 incubated for 16 hrs under shaking condition; format: functional; details: PAO1 ATCC 15692, 16 h
# Summary of the method: (§1)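 Broth microdilution (Andrews method) in Iso-sensitest broth. Overnight cultures are adjusted to A650 0.07 (0.5 McFarland) and diluted ten-fold. Compounds come from 5 mM DMSO stocks, 2-fold serially diluted, final 2–100 μM in a 1:1 inoculum:compound mix. Incubation is 37 °C for 16 h with shaking. MIC is the lowest concentration giving complete growth inhibition, read by absorbance; triplicate.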
# [4] = tested on: Staphylococcus aureus; assay: Antibacterial activity against Staphylococcus aureus 3R7089 strain Oxford/ATCC 9144 incubated for 16 hrs under shaking condition; format: functional; details: 3R7089 strain Oxford/ATCC 9144, 16 h; summary of the method: as §1
# [5] = tested on: Staphylococcus epidermidis; assay: Antibacterial activity against Staphylococcus epidermidis clinical isolate incubated for 16 hrs under shaking condition; format: functional; summary of the method: as §1
# [6] = Selectivity index, ratio of ED50 for human HaCaT cells to MIC for Escherichia coli K-12 W3110 ATCC 27325; format: toxicity; details: read-out: Selectivity Index
# [7] = Selectivity index, ratio of ED50 for human HaCaT cells to MIC for Pseudomonas aeruginosa PAO1 ATCC 15692; format: toxicity; details: read-out: Selectivity Index
# [8] = Selectivity index, ratio of ED50 for human HaCaT cells to MIC for Staphylococcus aureus 3R7089 strain Oxford/ATCC 9144; format: toxicity; details: read-out: Selectivity Index
# [9] = Selectivity index, ratio of ED50 for human HaCaT cells to MIC for Staphylococcus epidermidis clinical isolate; format: toxicity; details: read-out: Selectivity Index
# [10] = Selectivity index, ratio of ED50 for human HepG2 cells to MIC for Escherichia coli K-12 W3110 ATCC 27325; format: toxicity; details: read-out: Selectivity Index
# [11] = Selectivity index, ratio of ED50 for human HepG2 cells to MIC for Pseudomonas aeruginosa PAO1 ATCC 15692; format: toxicity; details: read-out: Selectivity Index
# [12] = Selectivity index, ratio of ED50 for human HepG2 cells to MIC for Staphylococcus aureus 3R7089 strain Oxford/ATCC 9144; format: toxicity; details: read-out: Selectivity Index
# [13] = Selectivity index, ratio of ED50 for human HepG2 cells to MIC for Staphylococcus epidermidis clinical isolate; format: toxicity; details: read-out: Selectivity Index
# [14] = tested on: Escherichia coli; assay: Antibacterial activity against Escherichia coli K-12 W3110 ATCC 27325 incubated for 16 hrs under shaking condition; format: functional; details: K-12 substr. W3110 ATCC 27325, 16 h; summary of the method: as §1
SMILES,MIC [3] [µM],MIC [4] [µM],MIC [5] [µM],MIC [14] [µM],CC50 at 24 h [1] [µM],CC50 at 24 h [2] [µM],selectivity ratio [6],selectivity ratio [7],selectivity ratio [8],selectivity ratio [9],selectivity ratio [10],selectivity ratio [11],selectivity ratio [12],selectivity ratio [13]
C[C@@H](c1ccccc1)N(CC(N)=O)C(=O)CN(C(=O)CN(CCCCCCN)C(=O)CN(C(=O)CN(C(=O)CNCCCCCCN)[C@@H](C)c1ccccc1)[C@@H](C)c1ccccc1)[C@@H](C)c1ccccc1,> 100,> 100,25,,> 100,> 100,1,1,1,4,1,1,1,4
COc1ccc(CN(CC(N)=O)C(=O)CN(Cc2ccc(OC)cc2)C(=O)CN(CCCCN)C(=O)CN(Cc2ccc(OC)cc2)C(=O)CN(Cc2ccc(OC)cc2)C(=O)CN(CCCCN)C(=O)CN(Cc2ccc(OC)cc2)C(=O)CN(Cc2ccc(OC)cc2)C(=O)CN(CCCCN)C(=O)CN(Cc2ccc(OC)cc2)C(=O)CN(Cc2ccc(OC)cc2)C(=O)CNCCCCN)cc1,> 100,,,> 100,,> 100,0,0,14,21,1,1,33,50
C[C@@H](c1ccccc1)N(CC(N)=O)C(=O)CN(C(=O)CN(CCN)C(=O)CN(C(=O)CN(C(=O)CN(CCN)C(=O)CN(C(=O)CN(C(=O)CN(CCN)C(=O)CN(C(=O)CN(C(=O)CNCCN)[C@@H](C)c1ccccc1)[C@@H](C)c1ccccc1)[C@@H](C)c1ccccc1)[C@@H](C)c1ccccc1)[C@@H](C)c1ccccc1)[C@@H](C)c1ccccc1)[C@@H](C)c1ccccc1 (H-[Gly(N-2-aminoethyl)][Nspe][Nspe][Gly(N-2-aminoethyl)][Nspe][Nspe][Gly(N-2-aminoethyl)][Nspe][Nspe][Gly(N-2-aminoethyl)][Nspe][Nspe]-NH2),,,,> 100,,,,1,13,13,,1,21,21
NCCCCCCNCC(=O)N(CC(=O)N(CC(=O)N(CCCCCCN)CC(=O)N(CC(=O)N(CC(N)=O)Cc1ccccc1)Cc1ccccc1)Cc1ccccc1)Cc1ccccc1 (H-[Gly(N-(CH2)6NH2)][Nphe][Nphe][Gly(N-(CH2)6NH2)][Nphe][Nphe]-NH2),> 100,> 100,> 100,,> 100,> 100,1,1,1,1,1,1,1,1
C[C@@H](c1ccccc1)N(CC(N)=O)C(=O)CN(C(=O)CN(CCCCCCN)C(=O)CN(C(=O)CN(C(=O)CN(CCCCCCN)C(=O)CN(C(=O)CN(C(=O)CNCCCCCCN)[C@@H](C)c1ccccc1)[C@@H](C)c1ccccc1)[C@@H](C)c1ccccc1)[C@@H](C)c1ccccc1)[C@@H](C)c1ccccc1 (H-[Gly(N-(CH2)6NH2)][Nspe][Nspe][Gly(N-(CH2)6NH2)][Nspe][Nspe][Gly(N-(CH2)6NH2)][Nspe][Nspe]-NH2),> 100,3,2,,> 100,> 100,4,1,33,50,4,1,33,50
CCCCCNCC(=O)N(CC(=O)N(CC(=O)N(CCCCNC(=N)N)CC(=O)N(CC(=O)N(CC(=O)N(CCCCC)CC(=O)N(CC(=O)N(CC(=O)N(CCCCNC(=N)N)CC(=O)N(CC(=O)N(CC(N)=O)[C@@H](C)c1ccccc1)[C@@H](C)c1ccccc1)[C@@H](C)c1ccccc1)[C@@H](C)c1ccccc1)[C@@H](C)c1ccccc1)[C@@H](C)c1ccccc1)[C@@H](C)c1ccccc1)[C@@H](C)c1ccccc1 (H-[NPentylGly][Nspe][Nspe][NhArg][Nspe][Nspe][NPentylGly][Nspe][Nspe][NhArg][Nspe][Nspe]-NH2),> 100,,,> 100,,,,,10,5,,,8,4
"CC(c1ccccc1)N(CC(=O)N(CCCCN)CC(=O)N(CC(=O)N(CC(=O)N(CCCCN)CC(=O)N(CC(=O)N(CC(N)=O)[C@@H](C)c1ccccc1)Cc1ccc(F)cc1)C(C)c1ccccc1)Cc1ccc(F)cc1)C(=O)CN(Cc1ccc(F)cc1)C(=O)CNCCCCN (single isomer, unassigned)",,3,2,,52,36,2,,17,26,,,12,18

# The next lines start with results.
MIC [3] [µM],MIC [4] [µM],MIC [5] [µM],MIC [14] [µM],SMILES,CC50 at 24 h [1] [µM],CC50 at 24 h [2] [µM],selectivity ratio [6],selectivity ratio [7],selectivity ratio [8],selectivity ratio [9],selectivity ratio [10],selectivity ratio [11],selectivity ratio [12],selectivity ratio [13]
> 100,6,3,,NCCCCCCNCC(=O)N(CC(=O)N(CC(=O)N(CCCCCCN)CC(=O)N(CC(=O)N(CC(=O)N(CCCCCCN)CC(=O)N(CC(=O)N(CC(N)=O)Cc1ccccc1)Cc1ccccc1)Cc1ccccc1)Cc1ccccc1)Cc1ccccc1)Cc1ccccc1 (H-[Gly(N-(CH2)6NH2)][Nphe][Nphe][Gly(N-(CH2)6NH2)][Nphe][Nphe][Gly(N-(CH2)6NH2)][Nphe][Nphe]-NH2),> 100,> 100,2,1,17,33,2,1,17,33
> 100,2,6,,NCCCCCCNCC(=O)N(CC(=O)N(CC(=O)N(CCCCCCN)CC(=O)N(CC(=O)N(CC(=O)N(CCCCCCN)CC(=O)N(CC(=O)N(CC(=O)N(CCCCCCN)CC(=O)N(CC(=O)N(CC(N)=O)Cc1ccccc1)Cc1ccccc1)Cc1ccccc1)Cc1ccccc1)Cc1ccccc1)Cc1ccccc1)Cc1ccccc1)Cc1ccccc1 (H-[Gly(N-(CH2)6NH2)][Nphe][Nphe][Gly(N-(CH2)6NH2)][Nphe][Nphe][Gly(N-(CH2)6NH2)][Nphe][Nphe][Gly(N-(CH2)6NH2)][Nphe][Nphe]-NH2),> 100,> 100,8,1,50,17,8,1,50,17
> 100,,,> 100,NCCCCNCC(=O)N(CC(=O)N(CC(=O)N(CCCCN)CC(=O)N(CC(=O)N(CC(=O)N(CCCCN)CC(=O)N(CC(=O)N(CC(=O)N(CCCCN)CC(=O)N(CC(=O)N(CC(N)=O)Cc1ccc(Cl)cc1)Cc1ccc(Cl)cc1)Cc1ccc(Cl)cc1)Cc1ccc(Cl)cc1)Cc1ccc(Cl)cc1)Cc1ccc(Cl)cc1)Cc1ccc(Cl)cc1)Cc1ccc(Cl)cc1 (H-[Nlys][Gly(Nα-4-Cl-benzyl)][Gly(Nα-4-Cl-benzyl)][Nlys][Gly(Nα-4-Cl-benzyl)][Gly(Nα-4-Cl-benzyl)][Nlys][Gly(Nα-4-Cl-benzyl)][Gly(Nα-4-Cl-benzyl)][Nlys][Gly(Nα-4-Cl-benzyl)][Gly(Nα-4-Cl-benzyl)]-NH2),,,,,1,3,,,1,4
,3,2,,"CC(c1ccccc1)N(CC(=O)N(CCCCN)CC(=O)N(CC(=O)N(CC(=O)N(CCCCN)CC(=O)N(CC(=O)N(CC(N)=O)[C@@H](C)c1ccccc1)[C@@H](C)c1ccccc1)Cc1ccc(F)cc1)Cc1ccc(F)cc1)C(=O)CN(C(=O)CNCCCCN)[C@@H](C)c1ccccc1 (single isomer, unassigned)",65,43,5,3,22,33,3,,14,22
